ChEMBL document CHEMBL4680209, “Design, synthesis, and evaluation of new 2-(quinoline-4-yloxy)acetamide-based antituberculosis agents” (Eur J Med Chem, 2020)
Values after ≈ are worked out from the molar mass of the structure shown.

Columns and labels:
[1] = test system: Mycobacterium tuberculosis; assay: Inhibition of multidrug-resistant Mycobacterium tuberculosis PT2 clinical isolate QcrB assessed as reduction in bacterial growth by resazurin reduction microplate assay
Summary of the method: (§1)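 REMA in Middlebrook 7H9 with 10% ADC and 5% DMSO. Compounds come from 2 mg/mL DMSO stocks as 10-point 2-fold serial dilutions, with a top concentration of 5–40 µg/mL set by solubility. MIC is the lowest concentration preventing resazurin blue-to-pink conversion. Three independent experiments; the modal or highest value is reported, in µM.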

[2] = test system: Mycobacterium tuberculosis; assay: Inhibition of multidrug-resistant Mycobacterium tuberculosis PT12 clinical isolate QcrB assessed as reduction in bacterial growth by resazurin reduction microplate assay; summary of the method: as §1
[3] = test system: Mycobacterium tuberculosis; assay: Inhibition of multidrug-resistant Mycobacterium tuberculosis PT20 clinical isolate QcrB assessed as reduction in bacterial growth by resazurin reduction microplate assay; summary of the method: as §1
[4] = test system: Mycobacterium tuberculosis; assay: Inhibition of Mycobacterium tuberculosis QcrB T313A mutant assessed as reduction in bacterial growth by resazurin reduction microplate assay; summary of the method: as §1
[5] = Ratio of MIC for inhibition of Mycobacterium tuberculosis QcrB T313A mutant to MIC for inhibition of Mycobacterium tuberculosis H37Rv ATCC 27294 QcrB assessed as reduction in bacterial growth

Structure (SMILES) | MIC [1] [µM] | MIC [2] [µM] | MIC [3] [µM] | MIC [4] [µM] | Ratio [5]
COc1ccc2nc(C)cc(OCC(=O)c3cccc(Cl)c3)c2c1 | 0.5 (≈ 0.171 µg/mL) | 0.9 (≈ 0.308 µg/mL) | 0.2 (≈ 0.0684 µg/mL) | 7.3 (≈ 2.5 µg/mL) | > 4
CO[C@H]1/C=C/O[C@@]2(C)Oc3c(C)c(O)c4c(O)c(c(/C=N/N5CCN(C)CC5)c(O)c4c3C2=O)NC(=O)/C(C)=C\C=C\[C@H](C)[C@H](O)[C@@H](C)[C@@H](O)[C@@H](C)[C@H](OC(C)=O)[C@@H]1C | > 48.6 | > 48.6 | 12.2 (≈ 10 µg/mL) |  | 
COc1ccc2nc(C)cc(OCc3ccc(Cl)c(Cl)c3)c2c1 | 0.2 (≈ 0.0696 µg/mL) | 0.5 (≈ 0.174 µg/mL) | 0.2 (≈ 0.0696 µg/mL) | 14.4 (≈ 5.01 µg/mL) | > 4
COc1ccc2nc(C)cc(OCc3ccc(C(C)C)cc3)c2c1 | 0.5 (≈ 0.161 µg/mL) | 1 (≈ 0.321 µg/mL) | 0.2 (≈ 0.0643 µg/mL) | 7.8 (≈ 2.51 µg/mL) | > 4
NNC(=O)c1ccncc1 |  | 72.9 (≈ 10 µg/mL) | 146 (≈ 20 µg/mL) | 2.3 (≈ 0.315 µg/mL) | 
COc1ccc2nc(C)cc(OCC(=O)c3ccccc3)c2c1 | 2 (≈ 0.615 µg/mL) | 2 (≈ 0.615 µg/mL) | 1 (≈ 0.307 µg/mL) | 32.5 (≈ 9.99 µg/mL) | > 4
